This note sets out measurements from ChEMBL document CHEMBL5096209, “Structure-Activity Studies of 3,9-Diazaspiro[5.5]undecane-Based γ-Aminobutyric Acid Type A Receptor Antagonists with Immunomodulatory Effect” (J Med Chem, 2021).

The structures appear in SMILES notation. Calls of active or inactive are those of the source. The rule behind the calls is not given here.

Tested on in one assay: not listed separately
Kind of assay: Antiproliferative activity against human CD8-positive T cells at 33 uM measured after 96 hrs by flow cytometry analysis relative to control. It is filed as functional, CD8-positive T cell. Summed up:
(§1)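 Human PBMC were isolated from leukocyte cones by density gradient centrifugation and frozen. After overnight high-density culture at 1×10^7 cells/ml, cells were labelled with 5 μM CFSE for 10 min at room temperature and stimulated with soluble anti-CD3 (OKT3) at 100 pg/mL. Culture ran 96 h. Proliferating CD4+ and CD8+ cells were scored by CFSE flow cytometry against a PBS control. n≥6 independent experiments; one-way ANOVA with Tukey.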
`Cc1nnc2n1-c1ccc(Cl)cc1C(c1ccccc1)=NC2` [ALPRAZOLAM]: the Activity amounted to 34.8%.

Tested on in another assay: not listed separately
Nature of the assay: Antiproliferative activity against human CD4+ve T cells at 33 uM measured after 96 hrs by flow cytometry analysis relative to control. It is filed as functional, CD4+ve Th. Put shortly:
as §1
Turning to `Cc1nnc2n1-c1ccc(Cl)cc1C(c1ccccc1)=NC2` [ALPRAZOLAM], the Activity is 35.7%.

The target of a further assay is GABA-A receptor; anion channel. Nature of the assay: Displacement of [3H]-muscimol from rat cortical synaptic membrane GABAA receptor assessed as inhibition constant by microscint-scintillation method. The format is cell membranes, Cortex. Summed up:
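Rat cortical synaptic membranes, washed repeatedly in 50 mM Tris-HCl pH 7.4, 70–80 μg protein. Incubated at 0 °C with 5 nM [3H]-muscimol (final) and a range of test concentrations, then filtered and counted by scintillation. Nonspecific binding defined with 1.0 mM GABA. IC50 converted to Ki by Cheng–Prusoff, triplicate, three independent experiments.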
`Nc1cccc(C(=O)N2CCC3(CCNCC3)CC2)c1`: the inhibition constant (Ki) turned out to be 1200 nM. On to `O=C(c1cccc(O)c1)N1CCC2(CCNCC2)CC1`, for which the Ki was 340 nM and the pKi turned out to be 6.49. Consider `O=C(c1cccc(Br)c1)N1CCC2(CCNCC2)CC1`, for which the inhibitory constant (Ki) was found to be 300 nM. The same measure, in the same setting: next, `CC(=O)N1CCC2(CCNCC2)CC1`: above 100000 nM; `O=C(c1cccc(OCc2cccs2)c1)N1CCC2(CCNCC2)CC1`: 1000 nM; `O=C(c1cccc(OCc2ccccc2)c1)N1CCC2(CCNCC2)CC1`: 1000 nM. Same read-out and setting: next, `O=C(c1ccc(OCc2ccccc2)cc1)N1CCC2(CCNCC2)CC1`: 1000 nM. As for `Nc1ccc(C(=O)N2CCC3(CCNCC3)CC2)cc1`, the Ki turned out to be 710 nM and the pKi came to 6.16. In the same order, the values of `O=C(c1ccc(O)cc1)N1CCC2(CCNCC2)CC1` are 860 nM and 6.08. As for `O=C(c1ccc([N+](=O)[O-])cc1)N1CCC2(CCNCC2)CC1`, the inhibition constant (Ki) was 9400 nM. The same measure, in the same setting: with `COC(=O)N1CCC2(CCNCC2)CC1` the figure was 37000 nM. Regarding `O=C(c1cccc([N+](=O)[O-])c1)N1CCC2(CCNCC2)CC1`, the Ki turned out to be 1500 nM.

`O=C(c1ccc(C(F)(F)F)cc1)N1CCC2(CCNCC2)CC1`: the inhibition constant (Ki) turned out to be 2200 nM. Still for that read-out and setting: with `Cc1ccccc1C(=O)N1CCC2(CCNCC2)CC1` the figure was 4200 nM; with `O=C(c1ccccc1)N1CCC2(CCNCC2)CC1`, 1400 nM.

In the case of `Brc1ccc(CN2CCC3(CCNCC3)CC2)cc1`, the inhibition constant Ki amounted to 27000 nM. On the same count and under the same terms, next, `O=C(c1ccccc1Br)N1CCC2(CCNCC2)CC1`: 2700 nM. Still for that read-out and setting: next, `O=C(c1ccc(Br)cc1)N1CCC2(CCNCC2)CC1`: 230 nM; `Cc1cccc(CN2CCC3(CCNCC3)CC2)c1`: above 200000 nM.

Tested on in the next assay: not listed separately
Kind of assay: Induction of cell proliferation of human CD8-positive T cells at 100 uM measured after 96 hrs by flow cytometry analysis relative to control. The format is functional. Summed up: (§2)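 Rescue format on human PBMC. Cells were CFSE-labelled (5 μM), stimulated with anti-CD3 OKT3 at 100 pg/mL, and treated with alprazolam 33 μM plus test agent at 100 μM. Culture ran 96 h. Proliferating CD4+ and CD8+ T cell percentages were measured by flow cytometry. Vehicle controls (methanol, DMSO) were included. n≥6 independent experiments; one-way ANOVA with Tukey.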
`C[N+]1(C)CCc2cc3c(cc2[C@H]1[C@@H]1OC(=O)c2c1ccc1c2OCO1)OCO3.[I-]` came in with an Activity of 20%.

The next assay deals with CD4+ve Th. Kind of assay: Induction of cell proliferation of human CD4+ve Th cells at 100 uM measured after 96 hrs by flow cytometry analysis relative to control. The format is functional. Summed up: as §2
Regarding `C[N+]1(C)CCc2cc3c(cc2[C@H]1[C@@H]1OC(=O)c2c1ccc1c2OCO1)OCO3.[I-]`, the Activity was 20%.

The subject of a further assay is CD8-positive T cell. Nature of the assay: Antiproliferative activity against mouse CD8-positive T cells at 100 uM measured after 48 hrs by flow cytometry analysis. The format is functional, cell-based. Put shortly:
(§3)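 Splenocytes came from female wild-type BALB/c mice and were red-cell lysed. They were labelled with 5 μM CFSE for 10 min at room temperature and activated with soluble anti-mouse CD3 (145.2C11) at 33 ng/mL. Culture ran 48 h in RPMI with 10% FCS and 2 μM 2-mercaptoethanol. Percent proliferating CD4+ and CD8+ cells was read by flow cytometry. n≥6 independent experiments; one-way ANOVA with Tukey.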
As to `Cc1nnc2n1-c1ccc(Cl)cc1C(c1ccccc1)=NC2` [ALPRAZOLAM], the outcome was Active.

In another assay the test system is CD4+ve Th. Nature of the assay: Antiproliferative activity against mouse CD4+ve Th cells at 100 uM measured after 48 hrs by flow cytometry analysis. It is filed as functional, cell-based. Put shortly: as §3
Turning to `Cc1nnc2n1-c1ccc(Cl)cc1C(c1ccccc1)=NC2` [ALPRAZOLAM], the outcome was Active.
